Source: ChEMBL document CHEMBL5096186, “Design, Synthesis, and Biological Evaluation of Novel Pyrimido[4,5-b]indole Derivatives Against Gram-Negative Multidrug-Resistant Pathogens” (J Med Chem, 2021)
In brackets after ≈: the same amount, converted by molar mass.

How the values were obtained:
[1] = test system: Klebsiella pneumoniae; test: Antibacterial activity agains wild type Klebsiella pneumoniae ATCC BAA-2470 assessed as reduction in bacterial growth incubated for 18 to 20 hrs by CLSI based microdilution method; type: functional; conditions: time 18-20 hrs
Method in brief: (§1)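 Broth microdilution per CLSI. Compounds dissolved in DMSO (levofloxacin and meropenem in water) as 64 μg/mL stock, then serial twofold dilutions in broth giving 64 to 0.008 μg/mL. […] Clinical isolates tested as several strains per group; racemic GP-1 served as positive control; values given as MIC ranges.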

[2] = Elimination half life in Sprague-Dawley rat at 5 mg/kg, iv measured upto 24 hrs by LC-MS/MS analysis; type: ADME, organism-based; conditions: in vivo, read-out: beta t1/2 (converted)
Method in brief: (§2)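 Male Sprague-Dawley rats, n = 3 per group, single intravenous dose. For 4 mg/kg: 180–280 g rats, vehicle 5% DMSO + 5% EtOH + 40% PEG300 + 50% saline, blood from the retrobulbar vein at 0.05–24 h. For 5 and 20 mg/kg: 180–300 g rats, vehicle 5% DMSO + 5% solutol + 90% saline, sampled at 0.083–24 h. Plasma quantified by LC/MS/MS. Parameters from mean plasma concentration by noncompartmental analysis; values are mean ± standard deviation.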

[3] = Metabolic stability in rat liver microsome assessed as metabolic bioavailability at 0.1 uM in presence of NADPH incubated upto 60 mins by LC-MS/MS analysis; type: ADME; conditions: liver microsomes
Method in brief: (§3)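 Compound at 0.1 μM final, in 0.01% DMSO with 0.005% BSA. Incubated with rat or human liver microsomes at 0.33 mg/mL in 0.1 M Tris-HCl, pH 7.4, with 5 mM MgCl₂ and 1 mM NADPH, at 37 °C. Samples at 0, 7, 17, 30 and 60 min quenched with cold methanol and analysed by LC-MS/MS. Half-life, Cl_int and MF% derived as previously described.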

[4] = Metabolic stability in human liver microsome assessed as elimination half life at 0.1 uM in presence of NADPH incubated upto 60 mins by LC-MS/MS analysis; type: ADME; conditions: liver microsomes, read-out: beta t1/2; method in brief: as §3
[5] = test system: Acinetobacter baumannii; test: Antibacterial activity agains OXA23-producing multidrug resistant Acinetobacter baumannii assessed as reduction in bacterial growth incubated for 18 to 20 hrs by CLSI based microdilution method; type: functional; conditions: time 18-20 hrs; method in brief: as §1
[6] = Metabolic stability in rat liver microsome assessed as intrinsic clearance at 0.1 uM in presence of NADPH incubated upto 60 mins by LC-MS/MS analysis; type: ADME; conditions: microsomes, 1 h; method in brief: as §3
[7] = AUC (0 to infinity) in Sprague-Dawley rat at 5 mg/kg, iv measured upto 24 hrs by LC-MS/MS analysis; type: ADME, organism-based; design: time < 24 hrs, dose 5 mg/kg, route iv; conditions: in vivo; method in brief: as §2
[8] = test system: Pseudomonas aeruginosa; test: Antibacterial activity against IMP4-producing multidrug resistant Pseudomonas aeruginosa assessed as reduction in bacterial growth incubated for 18 to 20 hrs by CLSI based microdilution method; type: functional; conditions: time 18-20 hrs; method in brief: as §1
[9] = Metabolic stability in rat liver microsome assessed as elimination half life at 0.1 uM in presence of NADPH incubated upto 60 mins by LC-MS/MS analysis; type: ADME; conditions: liver microsomes, read-out: beta t1/2; method in brief: as §3
[10] = test system: Klebsiella pneumoniae; test: Antibacterial activity agains wild type Klebsiella pneumoniae ATCC BAA-1705 assessed as reduction in bacterial growth incubated for 18 to 20 hrs by CLSI based microdilution method; type: functional; conditions: time 18-20 hrs
Method in brief: (§4)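 CLSI broth microdilution. Compounds in DMSO (levofloxacin and meropenem in water), serial twofold dilutions in broth, 64 to 0.008 μg/mL. […] Results reported as MIC ranges across strains.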

[11] = Metabolic stability in human liver microsome assessed as intrinsic clearance at 0.1 uM in presence of NADPH incubated upto 60 mins by LC-MS/MS analysis; type: ADME; conditions: microsomes, 1 h; method in brief: as §3
[12] = MRT in Sprague-Dawley rat at 5 mg/kg, iv measured upto 24 hrs by LC-MS/MS analysis; type: ADME, organism-based; conditions: in vivo; method in brief: as §2
[13] = test system: Klebsiella pneumoniae; test: Antibacterial activity against KPC2-producing multidrug resistant Klebsiella pneumoniae assessed as reduction in bacterial growth incubated for 18 to 20 hrs by CLSI based microdilution method; type: functional; conditions: time 18-20 hrs; method in brief: as §1
[14] = test system: Pseudomonas aeruginosa; test: Antibacterial activity against wild type Pseudomonas aeruginosa ATCC 27853 assessed as reduction in bacterial growth incubated for 18 to 20 hrs by CLSI based microdilution method; type: functional; conditions: time 18-20 hrs; method in brief: as §4
[15] = test system: Escherichia coli; test: Antibacterial activity against multidrug resistant wild type Escherichia coli ATCC BAA-2340 assessed as reduction in bacterial growth incubated for 18 to 20 hrs by CLSI based microdilution method; type: functional; conditions: time 18-20 hrs; method in brief: as §1
[16] = test system: Escherichia coli; test: Antibacterial activity against ESBL-producing multidrug resistant Escherichia coli assessed as reduction in bacterial growth incubated for 18 to 20 hrs by CLSI based microdilution method; type: functional; conditions: time 18-20 hrs; method in brief: as §1
[17] = test system: Acinetobacter baumannii; test: Antibacterial activity against wild type Acinetobacter baumannii NCTC 13304 assessed as reduction in bacterial growth incubated for 18 to 20 hrs by CLSI based microdilution method; type: functional; conditions: time 18-20 hrs; method in brief: as §1
[18] = Clearance in Sprague-Dawley rat at 5 mg/kg, iv measured upto 24 hrs by LC-MS/MS analysis; type: ADME, organism-based; conditions: in vivo; method in brief: as §2
[19] = Volume of distribution at the steady state in Sprague-Dawley rat at 5 mg/kg, iv measured upto 24 hrs by LC-MS/MS analysis; type: ADME, organism-based; conditions: in vivo, read-out: Vdss; method in brief: as §2
[20] = Metabolic stability in human liver microsome assessed as metabolic bioavailability at 0.1 uM in presence of NADPH incubated upto 60 mins by LC-MS/MS analysis; type: ADME; conditions: liver microsomes; method in brief: as §3
[21] = test system: Escherichia coli; test: Antibacterial activity against multidrug resistant wild type Escherichia coli NCTC 13353 assessed as reduction in bacterial growth incubated for 18 to 20 hrs by CLSI based microdilution method; type: functional; conditions: time 18-20 hrs; method in brief: as §1
[22] = biological target: Voltage-gated inwardly rectifying potassium channel KCNH2 (Homo sapiens, UniProt Q12809); test: Inhibition of hERG potassium channel assessed as […] at -80 mV holding potential incubated for 120 seconds by whole cell-automated voltage clamp analysis assay; type: toxicity
Sequence of Voltage-gated inwardly rectifying potassium channel KCNH2 (Q12809 whole entry): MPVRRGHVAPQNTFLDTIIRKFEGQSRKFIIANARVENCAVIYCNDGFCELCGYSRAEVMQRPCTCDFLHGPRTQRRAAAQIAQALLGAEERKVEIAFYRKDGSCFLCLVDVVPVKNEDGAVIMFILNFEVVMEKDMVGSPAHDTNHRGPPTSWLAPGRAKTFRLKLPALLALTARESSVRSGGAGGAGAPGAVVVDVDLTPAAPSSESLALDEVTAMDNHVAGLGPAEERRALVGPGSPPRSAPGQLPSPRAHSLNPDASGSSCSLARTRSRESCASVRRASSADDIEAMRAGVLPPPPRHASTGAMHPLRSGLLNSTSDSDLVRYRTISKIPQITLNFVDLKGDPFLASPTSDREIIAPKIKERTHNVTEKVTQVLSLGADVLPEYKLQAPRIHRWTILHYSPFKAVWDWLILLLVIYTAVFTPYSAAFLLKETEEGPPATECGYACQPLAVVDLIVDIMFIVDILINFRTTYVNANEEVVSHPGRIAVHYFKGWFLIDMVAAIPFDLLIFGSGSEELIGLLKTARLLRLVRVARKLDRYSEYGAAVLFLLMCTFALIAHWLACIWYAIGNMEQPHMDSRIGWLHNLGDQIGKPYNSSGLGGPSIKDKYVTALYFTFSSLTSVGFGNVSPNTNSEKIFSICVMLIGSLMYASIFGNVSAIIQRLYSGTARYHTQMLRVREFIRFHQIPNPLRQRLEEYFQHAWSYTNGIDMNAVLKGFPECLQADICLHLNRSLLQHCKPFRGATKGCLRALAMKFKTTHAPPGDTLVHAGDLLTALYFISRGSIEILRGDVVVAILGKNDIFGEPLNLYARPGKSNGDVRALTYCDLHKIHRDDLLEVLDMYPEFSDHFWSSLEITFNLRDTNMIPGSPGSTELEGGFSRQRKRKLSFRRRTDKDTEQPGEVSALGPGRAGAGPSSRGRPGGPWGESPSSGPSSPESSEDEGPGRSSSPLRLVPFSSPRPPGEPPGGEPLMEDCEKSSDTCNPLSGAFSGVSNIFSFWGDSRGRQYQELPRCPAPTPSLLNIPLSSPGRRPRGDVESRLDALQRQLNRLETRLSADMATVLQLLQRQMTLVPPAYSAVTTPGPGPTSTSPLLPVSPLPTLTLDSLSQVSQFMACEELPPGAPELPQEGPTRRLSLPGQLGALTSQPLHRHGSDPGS
Method in brief: (§5)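 Automated whole-cell patch clamp, holding potential −80 mV. Voltage protocol applied every 20 s. Baseline set with external solution containing 0.1% DMSO and stabilised 3 min. Compound applied until steady state, at least 3 min, then washout. Maximum tested concentration 40 μM, or 3 μM for cisapride as positive control.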

[23] = biological target: hERG (KCNH2) potassium channel (Homo sapiens, UniProt Q12809); test: Inhibition of hERG potassium channel assessed as maximum inhibition rate at 40 uM at -80 mV holding potential incubated for 120 seconds by whole cell-automated voltage clamp analysis assay relative to control; type: toxicity; conditions: time 120 sec; method in brief: as §5
Sequence of hERG (KCNH2) potassium channel (Q12809 whole entry): as above

[24] = test system: Staphylococcus aureus; test: Antibacterial activity against methicillin-sensitive Staphylococcus aureus strains 15 1 to 4 assessed as reduction in bacterial growth incubated for 18 to 20 hrs by CLSI based microdilution method; type: functional; conditions: time 18-20 hrs; method in brief: as §1
[25] = test system: Escherichia coli; test: Antibacterial activity against Escherichia coli ATCC 35218 strains 15 1 to 3 assessed as reduction in bacterial growth incubated for 18 to 20 hrs by CLSI based microdilution method; type: functional; conditions: time 18-20 hrs; method in brief: as §4
[26] = Volume of distribution at the steady state in Sprague-Dawley rat at 4 mg/kg, iv measured upto 24 hrs by LC-MS/MS analysis; type: ADME, organism-based; conditions: in vivo, read-out: Vdss; method in brief: as §2
[27] = MRT in Sprague-Dawley rat at 4 mg/kg, iv measured upto 24 hrs by LC-MS/MS analysis; type: ADME, organism-based; conditions: in vivo; method in brief: as §2
[28] = Elimination half life in Sprague-Dawley rat at 4 mg/kg, iv measured upto 24 hrs by LC-MS/MS analysis; type: ADME, organism-based; conditions: in vivo, read-out: beta t1/2 (converted); method in brief: as §2
[29] = AUC (0 to infinity) in Sprague-Dawley rat at 4 mg/kg, iv measured upto 24 hrs by LC-MS/MS analysis; type: ADME, organism-based; design: time < 24 hrs, dose 4 mg/kg, route iv; conditions: in vivo; method in brief: as §2
[30] = test system: Escherichia coli; test: Antibacterial activity against ESBL-producing Escherichia coli ATCC 35218 strains 15 1 to 3 assessed as reduction in bacterial growth incubated for 18 to 20 hrs by CLSI based microdilution method; type: functional; conditions: time 18-20 hrs; method in brief: as §4
[31] = test system: Pseudomonas aeruginosa; test: Antibacterial activity against multidrug resistant Pseudomonas aeruginosa strains 15 1 to 3 assessed as reduction in bacterial growth incubated for 18 to 20 hrs by CLSI based microdilution method; type: functional; conditions: time 18-20 hrs; method in brief: as §1
[32] = test system: Staphylococcus epidermidis; test: Antibacterial activity against methicillin-sensitive Staphylococcus epidermidis strains 15 1 to 4 assessed as reduction in bacterial growth incubated for 18 to 20 hrs by CLSI based microdilution method; type: functional; conditions: time 18-20 hrs; method in brief: as §1
[33] = Clearance in Sprague-Dawley rat at 4 mg/kg, iv measured upto 24 hrs by LC-MS/MS analysis; type: ADME, organism-based; conditions: in vivo; method in brief: as §2

Row | SMILES | MIC [1] | half-life [2] | Fh at 1 h, 0.1 µM [3] | half-life at 0.1 µM [4] | MIC [5] | CLH [6] | AUC(0-inf) [7] | MIC [8] | half-life at 0.1 µM [9] | MIC [10] | CLH [11] | MRT [12] | MIC [13] | MIC [14] | MIC [15] | MIC [16] | MIC [17] | clearance [18] | Fh at 1 h, 0.1 µM [20] | MIC [21] | further results
1 | [2H]C([2H])([2H])Nc1cc(F)cc2c1[nH]c1nc(Oc3cnc(C)nc3)nc(N3CC(=C(C)[C@@H](C)N)C3)c12 | 2 µg/mL (≈ 4.43 µM) | 6.5 h | 17.2% | 2.98 h | 0.25 µg/mL (≈ 0.554 µM) | 215 mL/min/g | 634 ng·h/mL | 4 µg/mL (≈ 8.86 µM) | 0.163 h | 4 µg/mL (≈ 8.86 µM) | 11.7 mL/min/g | 5.6 h | 1 µg/mL (≈ 2.21 µM) | 2 µg/mL (≈ 4.43 µM) | 0.25 µg/mL (≈ 0.554 µM) | 0.5 µg/mL (≈ 1.11 µM) | 0.25 µg/mL (≈ 0.554 µM) | 132 mL/min/kg | 62.6% | 0.125 µg/mL (≈ 0.277 µM) | Vd [19]: 44.5 L/kg
2 | [2H]C([2H])([2H])Nc1cc(F)cc2c1[nH]c1nc(Oc3cnc(C)nc3)nc(N3CC(=C(C)C(C)N)C3)c12 (configuration not stated) | 2 µg/mL (≈ 4.43 µM) | 7.2 h | 30% | 3.47 h | 0.25 µg/mL (≈ 0.554 µM) | 104 mL/min/g | 696 ng·h/mL | 4 µg/mL (≈ 8.86 µM) | 0.337 h | 4 µg/mL (≈ 8.86 µM) | 10.1 mL/min/g | 5.9 h | 1 µg/mL (≈ 2.21 µM) | 2 µg/mL (≈ 4.43 µM) | 0.25 µg/mL (≈ 0.554 µM) | 0.25 µg/mL (≈ 0.554 µM) | 0.25 µg/mL (≈ 0.554 µM) | 121 mL/min/kg | 66% | 0.125 µg/mL (≈ 0.277 µM) | IC50 [22]: > 40 µM; inhibition at 2 min, 40 µM [23]: 14.2%; Vd [19]: 43.2 L/kg
3 | CNc1cc(F)cc2c1[nH]c1nc(Oc3cnc(C)nc3)nc(N3CC(=CC(C)N)C3)c12 (configuration not stated) | 4 µg/mL (≈ 9.21 µM) |  | 19.7% | 1.78 h | 0.5 µg/mL (≈ 1.15 µM) | 180.9 mL/min/g |  | 8 µg/mL (≈ 18.4 µM) | 0.2 h | 8 µg/mL (≈ 18.4 µM) | 19.6 mL/min/g |  | 4 µg/mL (≈ 9.21 µM) | 4 µg/mL (≈ 9.21 µM) | 1 µg/mL (≈ 2.3 µM) | 1 µg/mL (≈ 2.3 µM) | 0.5 µg/mL (≈ 1.15 µM) |  | 50% | 0.5 µg/mL (≈ 1.15 µM) | IC50 [22]: > 40 µM; MIC [24]: < 0.008 µg/mL; inhibition at 2 min, 40 µM [23]: 32.3%; MIC [25]: 0.06 µg/mL (≈ 0.138 µM); Vd [26]: 33.4 L/kg; MRT [27]: 6.8 h; half-life [28]: 9 h; AUC(0-inf) [29]: 836 ng·h/mL; MIC [30]: 0.125 µg/mL (≈ 0.288 µM); MIC [31]: 0.5 µg/mL (≈ 1.15 µM); MIC [32]: < 0.008 µg/mL; clearance [33]: 81.5 mL/min/kg
